V-ATPase pHluor: regulators of yeast V-ATPase proton pumping, primary screen, pHLuorin cytosolic pH fluorescence; S. cerevisiae; AID 504577, 2011; hit rate 0.37% among 350,000; response, % at 10 µM; in the data active = response mostly above about 7.3%, no sharp cut-off; inactive = mostly below about 5.4%; also: actives read high
pCIP destab: p/CIP-EGFP fusion destabilizers, primary screen, fluorescence, F442A cells. Q05BA5. 16 h. decrease of EGFP signal, % at 10 µM. hit rate 0.01% among 290,000;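 active = EGFP signal decrease of at least 30% at 10 µM or well 3 SD below plate mean, unless failing retest; inactive = the rest, including hits failing retest or dose response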
Dynein cargo inh: inhibitors of GR-EGFP nuclear translocation, primary screen, dynein cargo transport inhibitor project, imaging, high-content, 3617.4 mouse cells; test concentration mostly 20 µM; stimulated with dexamethasone, 1 µM; hits give low values; hit rate 0.47% among 220,000; z-score, hits read low;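 active = plate z-score of nuclear minus cytoplasmic receptor signal below a set negative limit, without overly bright fluorescence or cell loss, cut at about -3.5 in these data, passing the limit was not always enough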;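 also: z-score of nuclear minus cytoplasmic ring GR-EGFP intensity difference per well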
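medium = tetracycline-free induction medium containing charcoal-stripped FBS | also added = 1.0 µM final dexamethasone stimulus | schedule = 48 h induction, 1 h compound, 30 min dex at 37 °C | technique = fixed, Hoechst-stained cells imaged at 10x for EGFP | measure = GR-EGFP nuclear translocation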
Cl transport mod: KCC2 cotransporter modulators, thallium flux, primary screen, cell-based, HEK293 KCC2, FluoZin-2 fluorescence, MLSMR. KCC2 cells, thallium flux FluoZin-2 fluorescence. B-score of Tl+ flux slope (higher = more flux/activation; lower = inhibition) at 10 µM. Solute carrier family 12 member 5 (Homo sapiens), Q9H2X9. hit rate 2.2% among 190,000. AID 1456, 2008;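 active = thallium flux slope and its plate-corrected score both differing from the plate sample mean at a set confidence after two filtering rounds, in either direction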;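 also: slope of fluorescence scaled to starting intensity during 10 to 20 s after thallium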
ABCB6 inh 2: ABCB6 transporter inhibitors, primary screen, K562-ABCB6 cells, flow cytometry, MLPCN library | hit rate 0.19% among 360,000 | ATP-binding cassette sub-family B member 6 (Homo sapiens), Q9NP58 | K562-ABCB6 porphyrin accumulation, 1 h; hits give low values | fluorescence ratio to DMSO, % at 10 µM;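 active = fluorescence ratio to DMSO below 75%, the collection mean minus 3 SD; inconclusive = too few cells collected in the well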;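 also: signal is porphyrin accumulated inside mitochondria; lower ratio means ABCB6 inhibition with less porphyrin fluorescence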
Target sequence (Q9NP58 whole entry, looked up): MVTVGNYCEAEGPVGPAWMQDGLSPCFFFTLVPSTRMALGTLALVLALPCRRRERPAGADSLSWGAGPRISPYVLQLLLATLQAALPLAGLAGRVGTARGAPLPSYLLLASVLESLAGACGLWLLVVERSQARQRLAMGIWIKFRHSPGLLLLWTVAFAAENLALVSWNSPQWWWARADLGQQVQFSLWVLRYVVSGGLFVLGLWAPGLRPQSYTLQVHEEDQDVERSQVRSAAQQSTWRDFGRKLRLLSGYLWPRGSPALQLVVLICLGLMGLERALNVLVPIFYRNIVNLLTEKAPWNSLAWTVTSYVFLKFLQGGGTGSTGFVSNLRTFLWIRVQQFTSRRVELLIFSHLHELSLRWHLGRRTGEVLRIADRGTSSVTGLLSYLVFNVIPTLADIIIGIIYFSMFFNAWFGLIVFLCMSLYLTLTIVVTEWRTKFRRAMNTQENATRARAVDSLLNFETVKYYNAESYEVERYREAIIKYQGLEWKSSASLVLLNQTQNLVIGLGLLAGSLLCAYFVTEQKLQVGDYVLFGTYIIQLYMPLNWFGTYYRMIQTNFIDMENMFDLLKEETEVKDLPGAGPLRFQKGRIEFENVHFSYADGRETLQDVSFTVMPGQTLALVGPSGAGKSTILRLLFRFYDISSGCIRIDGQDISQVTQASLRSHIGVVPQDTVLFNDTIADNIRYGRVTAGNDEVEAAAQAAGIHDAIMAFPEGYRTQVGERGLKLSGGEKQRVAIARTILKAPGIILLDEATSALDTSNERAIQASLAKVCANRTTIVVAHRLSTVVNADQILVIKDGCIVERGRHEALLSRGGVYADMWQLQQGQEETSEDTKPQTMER
KCC2 secondary: KCC2 modulators in sodium-free buffer, confirmation, cell-based, HEK293 KCC2, thallium flux, secondary assay. hit rate 15% among 3,700. normalised thallium flux (F/F0 slope) at 10 µM. FluoZin2 fluorescence; hits give high values. shares compounds with Cl transport mod;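 active = thallium flux slope above the same plate's solvent-only control mean plus 3 SD; inconclusive = the two replicate wells disagree; inactive = no significant difference from solvent-only control wells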
KCC2 bumet counter: thallium flux persisting under bumetanide in KCC2 cells, confirmation, counter-screen for KCC2 modulator project, cell-based, HEK293 KCC2, FluoZin2, secondary assay 3; shares compounds with Cl transport mod; normalized thallium flux at 10 µM; HEK293-KCC2 + bumetanide/ouabain; hits give high values; hit rate 49% among 3,700;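 active = thallium entry rate above the same plate's blocked-transporter control wells by more than 3 SD; inconclusive = the two repeat wells disagree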;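 also: raw slope of fluorescence over initial fluorescence between 10 and 20 s after thallium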
KCC2 sec2: KCC2 modulators without ouabain present, confirmation, cell-based, HEK293 KCC2, thallium flux, FluoZin2, secondary assay 2 | AID 1715, 2009 | thallium flux FluoZin2 fluorescence; actives lie on both sides; F/F0 rise rate, 10–20 s post-thallium | normalized thallium flux at 10 µM | shares compounds with Cl transport mod | hit rate 23% among 3,700;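 active = thallium flux slope more than 3 SD above or below the plate's solvent-only control mean, mostly below; inconclusive = the two repeat wells disagreed; inactive = no significant shift from solvent-only controls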
HEK counter1: thallium flux modulation in parental HEK cells, confirmation, counter-screen for KCC2 modulator project, cell-based, counterscreen 1 | AID 1716, 2009 | thallium flux rate (normalised fluorescence) at 10 µM | hit rate 46% among 3,700 | shares compounds with Cl transport mod | HEK293 parental cells, thallium flux FluoZin2, ouabain; baseline-ratio fluorescence slope, 10–20 s after thallium;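 active = thallium flux rate significantly above the same plate's solvent-only control wells, beyond their mean plus 3 SD; inconclusive = the two replicate wells gave conflicting results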
KCC2 retest ouab: KCC2 inhibitors and activators, ouabain retest, confirmation, HEK-KCC2 cells. shares compounds with Cl transport mod. HEK293-KCC2, thallium flux FluoZin2 fluorescence; bidirectional: low = inhibitor, high = activator. raw Tl+ flux slope (below DMSO = inhibition, above = activation) at 10 µM. hit rate 48% among 3,700;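 active = thallium flux slope beyond 3 SD from same-plate DMSO control mean in most replicates, usually higher, sometimes lower; inconclusive = repeat tests gave conflicting results; inactive = no significant difference from controls in most replicates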;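 also: slope of initial-normalized fluorescence between seconds 10 and 20 after thallium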
HEK293 Tl flux2: native HEK Tl+ uptake effects, second counter-screen – HEK cells, counterscreen 2, counter-screen for KCC2 modulator project, confirmation; shares compounds with Cl transport mod; HEK293 parental, thallium flux FluoZin-2 fluorescence slope; thallium flux slope at 10 µM; hit rate 33% among 3,700; AID 1718, 2009;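 active = thallium flux slope above the same plate's solvent-control mean plus 3 SD in both duplicate wells; inconclusive = duplicate wells that disagreed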;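 also: run without ouabain in cells lacking the KCC2 cotransporter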
Each line names hits and unclear results; the compound was inactive in the other large screens (follow-up assays come after a bar, where shown). Many of the other results were omitted from the sample, so hits are more common in it than they were.

Cc1sc2nnn(CC(=O)N3CCN(C(=O)c4ccco4)CC3)c(=O)c2c1C	none (no result: pCIP destab)
CCc1ccc(OCc2n[nH]c(=S)n2Cc2ccccc2)cc1	Cl transport mod 15 | KCC2 secondary inactive | KCC2 bumet counter 0.036 | KCC2 sec2 inactive | HEK counter1 0.015 | KCC2 retest ouab inconclusive | HEK293 Tl flux2 0.011
Oc1ccccc1/C=N/NC(=S)NC1CC2C=CC1C2 (stereo not drawn)	Cl transport mod 18.3 | KCC2 secondary inconclusive | KCC2 bumet counter 0.0515 | KCC2 sec2 inactive | HEK counter1 0.0249 | KCC2 retest ouab inactive | HEK293 Tl flux2 0.0136
COc1ccccc1NC(=S)N/N=C/c1cccc(C)c1	Cl transport mod 5.5 | KCC2 secondary inactive | KCC2 bumet counter 0.016 | KCC2 sec2 inactive | HEK counter1 0.012 | KCC2 retest ouab inactive | HEK293 Tl flux2 inactive
CCC1CC(C(=O)O)CC(=O)N1 (stereo not drawn)	none (no result: V-ATPase pHluor, pCIP destab, Dynein cargo inh, Cl transport mod)
Cc1[nH]c2ccccc2c1C(=O)COC(=O)CCS(=O)(=O)c1ccccc1Cl	Cl transport mod -3.1 | KCC2 secondary inactive | KCC2 bumet counter inconclusive | KCC2 sec2 inactive | HEK counter1 inactive | KCC2 retest ouab 0.017 | HEK293 Tl flux2 inactive
CC(C)C[C@H]1CNC(=O)C(=O)N1C[C@@H]1CCCN1C[C@H](Cc1ccccc1)N1C[C@H](Cc2ccccc2)N(CCc2ccccc2)C(=O)C1=O	none (no result: V-ATPase pHluor, pCIP destab, Dynein cargo inh, Cl transport mod)
O=C(/C=C\c1ccco1)NC(=S)Nc1ccccc1O	none
COc1ccc(OC)c(C(=O)COC(=O)c2ccccc2O)c1	none (no result: Cl transport mod) | KCC2 secondary inactive | KCC2 bumet counter inactive | KCC2 sec2 inactive | HEK counter1 inactive | KCC2 retest ouab 0.023 | HEK293 Tl flux2 inconclusive
O=C(Oc1oc(-c2ccco2)nc1C=Nc1ccccc1)c1ccco1	none
Cc1ccc(S(=O)(=O)N2CC(O)CC2C(=O)OCC(=O)c2ccccc2Cl)cc1C (stereo not drawn)	Cl transport mod -4.1 | KCC2 secondary inconclusive | KCC2 bumet counter inactive | KCC2 sec2 inactive | HEK counter1 inactive | KCC2 retest ouab 0.015 | HEK293 Tl flux2 inactive
Cc1ccc(C(=O)Nc2ccccc2N2CCCCC2)cc1[N+](=O)[O-]	none
O=c1oc(-c2ccc([N+](=O)[O-])cc2)nc2ccc(O)cc12	none
